Bioassay records as filed in PubChem.
Compounds with a hit are over-represented: about 2.4% of the library has one in this group of screens.
SUMO1 PPI mod: SUMO1-SIM interaction modulation. inhibition, % at 20 µM. 360,000 compounds, 0.33% hits. AID 602429. P63165. SUMO1 binding to a labelled peptide, TR-FRET, 1 h; in the data active means inhibition above about 37%
Target sequence (P63165 whole entry, looked up): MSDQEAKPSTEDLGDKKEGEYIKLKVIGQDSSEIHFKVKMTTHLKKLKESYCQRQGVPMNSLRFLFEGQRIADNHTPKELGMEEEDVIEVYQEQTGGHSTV
DNMT1 inh: blocks human DNA methyltransferase DNMT1; P26358; DNMT1 molecular beacon, Hinp1I cleavage, fluorescence; inhibition (reported as % activation of signal), % at 10 µM; 360,000 compounds, 0.83% hits; AID 588458; in the data active means inhibition above about 50%
STEP block: blocks human striatal-enriched tyrosine phosphatase; P54829; recombinant STEP, OMFP fluorogenic substrate, fluorescence; inhibition, % at 20 µM; 360,000 compounds, 0.25% hits;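 active means inhibition at 20 µM, scaled per plate between control wells, above about 37%, limit read from the data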;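 further: 0% = DMSO with enzyme and substrate and 100% = substrate only without enzyme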
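Material: STEP (striatal-enriched tyrosine phosphatase) enzyme, cell-free | Medium: 50 mM Bis-Tris pH 6.0 with 2.5 mM DTT and 0.005% Tween 20 | Read-out: Percent inhibition scaled to no-enzyme and uninhibited-enzyme controls, plate-pattern corrected | Signal: Fluorescence read at 480 nm ex / 540 nm em | Times: 20 min reaction, room temperature, in the dark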
LMPTP inh: LMPTP (human) inhibition | P24666 | inhibition, % at 20 µM | AID 651560 | recombinant LMPTP-A, OMFP fluorogenic substrate, fluorescence intensity | 360,000 compounds, 0.22% hits;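 active means compounds that cut the enzyme signal by at least half of the control window in the single-dose screen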;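 further: plate controls were DMSO wells with enzyme plus substrate for no effect and substrate without enzyme for full effect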
Target sequence (P24666 whole entry, looked up): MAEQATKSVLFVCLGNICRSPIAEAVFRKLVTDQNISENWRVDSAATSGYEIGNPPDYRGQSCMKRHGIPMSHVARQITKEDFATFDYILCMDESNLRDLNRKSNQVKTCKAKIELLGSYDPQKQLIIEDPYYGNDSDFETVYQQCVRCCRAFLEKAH
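Test system: LMPTP-A phosphatase enzyme. Amount: LMPTP-A at 0.625 nM final in the reaction. Reagent: OMFP substrate, 400 µM final. Times: 50 min at room temperature. Signal: endpoint fluorescence intensity from OMFP dephosphorylation. Read-out basis: % inhibition. Benchmarks: no-enzyme and uninhibited controls.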
Scp1 inh: inhibitors of human Scp-1 phosphatase | inhibition, % at 20 µM | Q9GZU7 | 340,000 compounds, 0.88% hits | AID 493091 | Recombinant Scp1, phosphopeptide, malachite green phosphate absorbance;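 active means inhibition above about 50% at 20 µM, limit read from the data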;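 further: plate controls were DMSO wells with enzyme for no effect and wells lacking enzyme for full effect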
Target sequence (Q9GZU7 76-261 limits assumed): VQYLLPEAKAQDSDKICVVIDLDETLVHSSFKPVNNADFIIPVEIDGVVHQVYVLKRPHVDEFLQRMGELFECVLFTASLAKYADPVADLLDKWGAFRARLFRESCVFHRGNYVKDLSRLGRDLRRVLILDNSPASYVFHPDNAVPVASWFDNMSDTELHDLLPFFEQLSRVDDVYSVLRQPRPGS
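Test system: SCP-1 phosphatase catalytic domain, residues 76-261; measured by: colorimetric phosphate reagent with accelerator and stabiliser, absorbance at 630 nm; timing: enzyme reaction 45 min at room temperature, colour 5 min, stabilisation 30 min; also added: Phosphorylated 17-residue peptide substrate; compound dosing: one concentration, 20 µM, with 1.0% DMSO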
NadD inh: inhibitors of Staphylococcus aureus NadD. AID 602399. purified NadD enzyme, colorimetric absorbance read-out. 360,000 compounds, 0.78% hits. inhibition, % at 20 µM; in the data active means inhibition above about 26%
Scp-1 conf: Scp-1 (human) inhibition, single-dose confirmed. shares compounds with Scp1 inh. recombinant SCP-1 catalytic domain, phosphate release, malachite green absorbance. inhibition, % at 20 µM. 2,500 compounds, 61% hits. AID 540281;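 further: plate controls were DMSO with enzyme for no effect and buffer wells lacking enzyme for full effect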
Scp-1 MG ctr: counter-screen for Scp-1 inhibitors: colorimetric interference. apparent inhibition (interference), % at 20 µM. 2,500 tested, under 10 active. shares compounds with Scp1 inh. Colorimetric interference counterscreen, malachite green absorbance 630 nm;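 further: compounds added after enzyme reaction finished so only phosphate colour detection is probed; plate controls were DMSO wells with completed Scp-1 reaction for no effect and substrate wells lacking enzyme for full effect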
Scp1 DSF: validation of human Scp-1 inhibitors by thermal shift binding. shares compounds with Scp1 inh. Recombinant SCP1, Sypro Orange thermal shift Tm. thermal shift relative to vanadate control, % at 40 µM. 1,500 compounds, 25% hits. AID 540329;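 active means substances whose mean melting-temperature shift, as a percentage of the reference inhibitor's shift, reaches about 5.3%, limit read from the data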;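 further: 0% = Tm of DMSO wells and 100% = Tm with sodium orthovanadate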
DNMT1 confirm: DNMT1 inhibition confirmation, single concentration; 2,300 compounds, 8% hits; AID 602385; inhibition, % at 10 µM; DNMT1 molecular beacon HinP1I cleavage, fluorescence; shares compounds with DNMT1 inh;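 active means average inhibition of at least 30% in the single-concentration confirmation test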
Beacon interf: beacon fluorescence artifact counter-screen | shares compounds with DNMT1 inh | DNMT1 molecular beacon spectral interference counterscreen, fluorescence 485/520 | activation (fluorescence interference), % at 10 µM | 2,300 compounds, 1% hits;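 active means activation of at least 30% at 10 µM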;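 further: DNMT1 catalytic domain with a HinP1I cleavage step and a FAM/dabcyl DNA beacon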
Starred values were filed as active, the others as inactive; · = no result given.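 How the source made its calls, unless noted: active means inhibition of at least 30% at 20 µM; inactive means the rest.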

SMILES	SUMO1 PPI mod	DNMT1 inh	STEP block	LMPTP inh	Scp1 inh	NadD inh	Scp-1 conf	Scp-1 MG ctr	Scp1 DSF	DNMT1 confirm	Beacon interf
O=S1(=O)N[C@@H](Cc2ccccc2)COc2cc(Br)ccc21	0	-2	-5	0	-4	-2	·	·	·	·	·
NC(=O)CC(NC(=O)Cc1cccc2ccccc12)c1ccc(NC2CCCC2)c([N+](=O)[O-])c1 (stereo unspecified)	0	16	-2	1	-6	-6	·	·	·	·	·
S=c1[nH]nc(-c2cc(-c3ccco3)[nH]n2)n1-c1ccccc1Cl	34	73*	5	1	75*	13	31*	-18	11*	9	9
CN(C)/C=C/C=C1C(=O)CCCC1=O	-6	55*	2	0	58*	-1	49*	-6	-9	0	1
O=C(NCCN1CCCC1)C1CCN(S(=O)(=O)N2CCC3(CC2)OCCO3)CC1	-7	-2	1	0	-3	9	·	·	·	·	·
C=C(C)C(=O)Nc1cccc(C2=NOC3(C2)C[C@H](C(N)=O)N(C(=O)c2ccccc2)C3)c1 (stereo partly specified)	36	91*	0	1	88*	-11	65*	1	4	14	1
O=C(COC(=O)C1CCN(S(=O)(=O)c2cc([N+](=O)[O-])ccc2Cl)CC1)Nc1ncc(Cl)cc1Cl	11	86*	22	10	68*	7	58*	-10	14*	4	-3
Cn1c(C2=C(O)CN(Cc3ccccc3)C2=N)nc2ccccc21	2	0	1	-1	-16	1	·	·	·	·	·
O=C(N=Nc1c(O)n(Cc2ccccc2)c2ccccc12)c1ccc(O)cc1	-10	-5	1	0	-14	28	·	·	·	·	·
Cc1ccc(CSCC(=O)N/N=C/c2ccc(OCC(=O)Nc3ccc(C)cc3)cc2)cc1	1	69*	11	44	112*	2	80*	-11	-29	5	4
O=C(CCS(=O)(=O)c1ccc(Br)cc1)NCCc1ccccc1	13	84*	6	1	88*	-4	62*	-16	-25	11	3
O=c1c(Cl)c(N/N=C/c2ccc(Br)cc2)cnn1-c1ccccc1	-2	90*	2	52*	59*	4	61*	-20	-12	3	-1
COc1cc(/C=N/Nc2nc3ccccc3s2)ccc1OC(=O)c1ccccc1F	-3	-28	-2	3	1	11	·	·	·	·	·
CCN(CC)C(=O)Cn1nc(-c2ccc(Cl)cc2)c2ccccc2c1=O	2	-3	2	0	0	-2	·	·	·	·	·
CC(=O)c1c(C)oc(C)c1CSCc1ccc(C(=O)O)o1	8	78*	11	19	65*	-1	56*	-15	-2	6	3
CCO[C@H]1OC(C(=O)O)=C[C@@H](C)[C@@H]1CCCO	11	8	0	0	-2	4	·	·	·	·	·
COc1ccc(C(=O)Oc2ccc(/C=N/NC(=O)Cc3ccc([N+](=O)[O-])cc3)cc2)cc1	0	53*	10	13	91*	10	-11	-14	·	3	2
CCN(C(=O)COC(=O)/C=C/c1ccc(F)cc1)C1CCCCC1	-7	-5	-1	2	-1	-5	·	·	·	·	·
O=C(COc1ccccc1)NCc1ccco1	0	3	2	-2	-4	-3	·	·	·	·	·
Cc1ccc(S(=O)(=O)N2C3CC(c4ccccc4)N(S(=O)(=O)c4cccc(Cl)c4)CC3C(=O)C[C@H]2c2ccccc2)cc1 (stereo partly specified)	1	·	·	0	·	·	·	·	·	·	·
